Tested on: MS2 coat protein
Experiment: apparent Kd, MS2 coat protein; higher = weaker binding; RNA-MaP array; FMN 200 µM where present
Procedure, shortened: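 In 100 mM Tris-HCl pH 7.5, 80 mM KCl, 4 mM MgCl2, BSA, DTT, yeast tRNA and Tween-20, SNAP-549-labelled MS2 coat protein was titrated from 0.7 or 1.5 nM, doubling to 3 µM, over designs transcribed by stalled E. coli RNA polymerase on Illumina sequencing-chip clusters. This was done first without ligand, then with ligand held constant. After green signal was normalised to red-channel RNA signal and control-cluster median Fmax, the apparent Kd was taken as the median of filtered per-cluster binding-curve fits.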

[1] = designed as: OFF switch for flavin mononucleotide, no ligand
[2] = ligand present: flavin mononucleotide, designed as: OFF switch for flavin mononucleotide
[3] = designed as: ON switch for flavin mononucleotide, no ligand
[4] = ligand present: flavin mononucleotide, designed as: ON switch for flavin mononucleotide

Sequence: UAUAUAUAGGCAGGAUAUACAUGUAUAUAUAAUAUAUUAUAUAAUAUAACAUGAGGAUCACCCAUGUAGAAGGGCCAUAAUAUA
- apparent Kd [1]: 58.4 nM
- apparent Kd [2]: 83.7 nM

Sequence: UUUGUUUAUGUGAGGAUAUACUGUUUGUUUUGUUUGUAGAAGGUACAUGAGGAUCACCCAUGUUUUGUAUUUAU
- apparent Kd [1]: 21.5 nM
- apparent Kd [2]: 18.8 nM

Sequence: GUUGUUACUGAGGAUAUUAUUUUAUUCGACUGAUAAGAAGGCAGUACAUGAGGAUCACCCAUGUGGGUAGCCAG
- apparent Kd [1]: 27.9 nM
- apparent Kd [2]: 170 nM

Sequence: UAUAUAUAGUAAGGAUAUGUAAUUAUCUUAUAAACAGAAGGUACUGACAUGAGGAUCACCCAUGUUUUAGUGUGGGCAUGUAGA
- apparent Kd [1]: 56.9 nM
- apparent Kd [2]: 60.1 nM

Sequence: AUCAGCUCGUCAGGAUAUAAGUCACUGCGUCAGCAGUGUGGUAAGAUCACAUGAGGAUCACCCAUGUAGAAGGGACGAGCUGAU
- apparent Kd [1]: 11.8 nM
- apparent Kd [2]: 46.7 nM

Sequence: CUUAUUAAACAAGGAUAUCAUUUGUGUACAAGUUUUACAUGAGGAUCACCCAUGUUAAAUGGUUUUGAGAAGGUGUUUAGAACU
- apparent Kd [3]: 58.4 nM
- apparent Kd [4]: 31.5 nM

Sequence: GCACAUGAUACAGGAUAUGUAUUGGAAUUUAUAAUGAGUUAUAUAAUAUUUACAGAAGGGUAUACAUGAGGAUCACCCAUGUGC
- apparent Kd [1]: 30.7 nM
- apparent Kd [2]: 23 nM

Sequence: UUUUUAUUUGAAGGAUAUACUUAACAUGAGGAUCACCCAUGUGGUGUUGUGAGUGAGUGAGUUUAGUAGAAGGUCAAUUCUUUU
- apparent Kd [1]: 401 nM
- apparent Kd [2]: 696 nM

Sequence: GGGCCGAUAGGAUAUACAUGAGGAUCACCCAUGUAUGCUUAGAAGCGGCAAUCCUUAUGUAGAAGGGUCAGGCU
- apparent Kd [1]: 37.1 nM
- apparent Kd [2]: 33.4 nM

Sequence: AAAAAACAUGAGGAUCACCCAUGUAAAAAAAUGGGAGGAUAUACAAAAACGAAAGUCAAAGUAGAAGGCCUGAAAA
- apparent Kd [3]: 119 nM
- apparent Kd [4]: 25.6 nM

Sequence: AUAGUAUAGCAAGGAUAUCGAUUUAGUUUGUUACGAGAAGGUGCUUUAGUUUAUACCUCUUGUUUACAUGAGGAUCACCCAUGU
- apparent Kd [1]: 23.1 nM
- apparent Kd [2]: 20.6 nM

Sequence: AAUAACAGAGGAUAUACUAUUUUAUGUGUUUGUUAUUUUAAACAUGAGGAUCACCCAUGUAGAAGGCUGAAUGA
- apparent Kd [1]: 26.4 nM
- apparent Kd [2]: 26.4 nM

Sequence: GCUGUCGCAUGAGGAUAUGGUCAGGUUUCCUGACCAGAAGGCAUGUCAAUAGACAUGAGGAUCACCCAUGUAGUAAAGACAGCA
- apparent Kd [3]: 447 nM
- apparent Kd [4]: 36.4 nM

Sequence: GGCGGUCGGGAGGAUAUUCGGGCUGUUUGGCUUGGAGAAGGCUCGACAUGAGGAUCACCCAUGUUGGUGUUCUU
- apparent Kd [1]: 387 nM
- apparent Kd [2]: 40.8 nM

Sequence: CGUGCUUAUGUAGGAUAUGGUUAUCUAUGUCUAGUUACUAGACAUAGAUAACCAGAAGGACAUGAGGAUCACCCAUGUUGCACG
- apparent Kd [1]: 8.28 nM
- apparent Kd [2]: 15.5 nM

Sequence: GACAUGGGCUAGAAGGCCUAUCUAUUUAAGUACGAUUUAGAACAGCAUAGGAGGAUAUGGCUAACAUGAGGAUCACCCAUGUUC
- apparent Kd [3]: 170 nM
- apparent Kd [4]: 39.2 nM

Sequence: CGAGACCUCACAGGAUAUGCUGGACUUUGUCCAGCAGAAGGGUGAAAACAUGAGGAUCACCCAUGUAUGGUCUCCAAAUUUAAA
- apparent Kd [3]: 182 nM
- apparent Kd [4]: 13.6 nM

Sequence: UUUGUCUGUGUGAGGAUAUACUUUGUUUGGUCGUUGUAGAAGGCACAUGAGGAUCACCCAUGUAGUUUGUUGUG
- apparent Kd [1]: 20.4 nM
- apparent Kd [2]: 22.9 nM

Sequence: GCCAUCGUAUGAGGAUAUGGCACCGAAACGGUGCCAGAAGGCAUGUCAAUAGACAUGAGGAUCACCCAUGUUUUAUCGAUGGCA
- apparent Kd [3]: 89.7 nM
- apparent Kd [4]: 23.5 nM

Sequence: UUUUUGUGAGGAUAUGCGUAGUAGAACAAUAGUACUACUACGUAGAAGGCACAUGAGGAUCACCCAUGUUCCUC
- apparent Kd [1]: 37.8 nM
- apparent Kd [2]: 254 nM

Sequence: AGCUAAAACGAAGGAUAUACUGACAUGAGGAUCACCCAUGUCUACAUGAUUUAUUGUGAUCACAUGUAGAAGGUCGUACUAACA
- apparent Kd [3]: 74.4 nM
- apparent Kd [4]: 27.7 nM

Sequence: UUGAGUUAGCAGGAUAUGGGCAGCAGGAUGCUUCCAGAAGGGCUGACAUGAGGAUCACCCAUGUUCCCAUGCUU
- apparent Kd [1]: 47.7 nM
- apparent Kd [2]: 63.6 nM

Sequence: UGGAUAGGAAAAUUUGUCCAUUGUACAGAAGGCCAACAUGAGGAUCACCCAUGUAAGAAAAGGAUGGAGGAUAUGUAUAGGGCC
- apparent Kd [3]: 64.5 nM
- apparent Kd [4]: 20.9 nM

Sequence: AUCAGCUCGUCAGGAUAUACGUUACUGCGUCAGCAGUGUGGUAAGAUCACAUGAGGAUCACCCAUGUAGAAGGGACGAGCUGAU
- apparent Kd [1]: 61.8 nM
- apparent Kd [2]: 653 nM

Sequence: CUGCAACAUGAGGAUCACCCAUGUAACCCAAUUAUAGGAUAUGUGAUGGUGAUCGACAUGACAGAAGGGUGAUUGG
- apparent Kd [3]: 38.8 nM
- apparent Kd [4]: 149 nM

Sequence: GCGUACUGAGGAUAUACAUGAGGAUCACCCAUGUGACACAGCGUUUAGUGAUGAAUUUGUAGAAGGCAGUAGGC
- apparent Kd [1]: 146 nM
- apparent Kd [2]: 219 nM

Sequence: GAUUAGCUUGGAGGAUAUGGUACGGGCAGCUAACCAGAAGGCCAAGAACAUGAGGAUCACCCAUGUGCCGUUGGCCAUGGGAGG
- apparent Kd [1]: 37.1 nM
- apparent Kd [2]: 13.2 nM

Sequence: GGCAAUAACGAGGAUAUCGUAUCGGAAACGAUACGAGAAGGUGUAACAUGAGGAUCACCCAUGUUCCUUAAGCC
- apparent Kd [1]: 24.9 nM
- apparent Kd [2]: 26.6 nM

Sequence: UUGGUAUUUGUAGGAUAUCUGUCGCCACCGUGUGGAGAAGGACGAACAUGAGGAUCACCCAUGUAUCAUGGUGUGGGCUUUCCU
- apparent Kd [1]: 104 nM
- apparent Kd [2]: 99.7 nM

Sequence: UGGUACAUGAGGAUCACCCAUGUAAGAGCCCUCAUGCGAUGUAGAAGGAUUAUGCGAGUAGUGCAAUAGGAUAUACAUGAGUUU
- apparent Kd [1]: 216 nM
- apparent Kd [2]: 163 nM

Sequence: UGUGUCAUCGAGAAGGCCUCAACAUGAGGAUCACCCAUGUUGUAAUAUGGGAGGAUAUCGAUGAUACAGCUACGUUUCGUAGCU
- apparent Kd [3]: 19.2 nM
- apparent Kd [4]: 5.78 nM

Sequence: GAGAAGAAGUUAGGAUAUUGGAUAGGGACGGAAUAAGAAGGAGCAAGACAUGAGGAUCACCCAUGUGUAGAAGAAGAGAUCCUC
- apparent Kd [1]: 520 nM
- apparent Kd [2]: 384 nM

Sequence: GAAGCACACAUUAACAUGAGGAUCACCCAUGUCAAAAGACGUGAGGAUAUGGAUCUGAAGAAGAUCCAGAAGGCACUGUGCUAA
- apparent Kd [3]: 8.83 nM
- apparent Kd [4]: 6 nM

Sequence: GUGGUACAUGAGGAUCACCCAUGUUAGGAUAUCGCGUGAGGUUUUACUUCCGCACACACGAGAAGGGACGUCUU
- apparent Kd [1]: 32.9 nM
- apparent Kd [2]: 28 nM

Sequence: CUACCUUAUGAGAAGGCGAUCAUGAAACAUGAUCGAGGAUAUCAUGUAAACAUGAGGAUCACCCAUGUAUGGGUAUUAUGGUAC
- apparent Kd [3]: 98.5 nM
- apparent Kd [4]: 27.3 nM

Sequence: UCACACCACGUUAGGAUAUCGCUGGACAAAACUGGCGAGAAGGAACAUGAGGAUCACCCAUGUGACUUCAAGGU
- apparent Kd [1]: 16.2 nM
- apparent Kd [2]: 18.5 nM

Sequence: CUGAGCUGAGGAUAUACAUGAGGAUCACCCAUGUGUUAGAGCUUGCGUACAGGCAGAUGUAGAAGGCAGUUCGG
- apparent Kd [1]: 17.4 nM
- apparent Kd [2]: 49.7 nM

Sequence: UGAUCUUGAGUCAGGAUAUGCUGGUUUUUUUUUUAGCAGAAGGGACAUGAGGAUCACCCAUGUUCUCACUUUUU
- apparent Kd [1]: 16.1 nM
- apparent Kd [2]: 20.2 nM

Sequence: GUGUAGAUAGGAUAUGCUGGAAUCUAGCGAAGCUAGGUUCUACAUGAGGAUCACCCAUGUAGAAGGGUCUACAC
- apparent Kd [1]: 33.4 nM
- apparent Kd [2]: 22.6 nM

Sequence: UCGCCAGGUACAGGAUAUGUGGAUCAGUCAAGUAACUUGCUGAACAUGAGGAUCACCCAUGUAUCACAGAAGGGUGCCUCAAAA
- apparent Kd [3]: 199 nM
- apparent Kd [4]: 10.8 nM

Sequence: UGGUACUAGGGAGGAUAUGGGAAGAUACAUGAGGAUCACCCAUGUUUAAGAAUGCCGAGAGGCAGCUAGAAGGCCCUAGUACCU
- apparent Kd [3]: 675 nM
- apparent Kd [4]: 24.7 nM

Sequence: GGAGAUACAUGAGGAUCACCCAUGUAGGAUAUAUAGUAUAUAUAUAGCGAAAGCUAUAUAUAUAUAUAGAAGGGCGUACACACC
- apparent Kd [1]: 7.67 nM
- apparent Kd [2]: 8.02 nM

Sequence: AACUCUGAGAAGGAUAUUCAAUGGGAAACGAUGGAAGAAGGUUUCACAUGAGGAUCACCCAUGUCGAAUAGUGA
- apparent Kd [1]: 71.9 nM
- apparent Kd [2]: 63.9 nM

Sequence: UCAUUAUAAAUCCAUCAUAACUACAUGAGGAUCACCCAUGUGCAGGAUAUCGAUUUUUUAACUUUCGAGAAGGGCAAUUACAGA
- apparent Kd [1]: 37.6 nM
- apparent Kd [2]: 96.1 nM

Sequence: UGCUAGGACCUAGGAUAUCCUGGGUUGGUGGUGCUUGAUGACCGGACAUGAGGAUCACCCAUGUAGGAGAAGGAGGUUGUUAAG
- apparent Kd [1]: 61.2 nM
- apparent Kd [2]: 100 nM

Sequence: AGGUAACAUGAGGAUCACCCAUGUCAGGAUAUCAUAAAGAUUAGAUUAGAGAAGAGGUUGAGAAGGGACUAUAU
- apparent Kd [1]: 44.9 nM
- apparent Kd [2]: 38.4 nM

Sequence: GCUAGUAUUGCAGGAUAUUGAGAAUAAUUAUUCCAAGAAGGGCAUAACAUGAGGAUCACCCAUGUAUUCCUUAGUGAUACUAGC
- apparent Kd [1]: 4.39 nM
- apparent Kd [2]: 4.44 nM

Sequence: CUUUUGUGAGGAUAUCAGUAUUAAAUAAAUAAAAUUACUACUGAGAAGGCACAUGAGGAUCACCCAUGUUCCUC
- apparent Kd [1]: 33.4 nM
- apparent Kd [2]: 201 nM

Sequence: UGAUAGGACAGAGGAUAUACAUGCUAGAGAUACUAGCUAAAUUUCCUCACAUGAGGAUCACCCAUGUAGAAGGCUGUCCUAUCU
- apparent Kd [1]: 19.4 nM
- apparent Kd [2]: 378 nM

Sequence: UUAAUCUAUACAGGAUAUCCAUACGCUGCAUACGGAGAAGGGUAACAAUCAUGAGGACAUGAGGAUCACCCAUGUUGUGACCAU
- apparent Kd [3]: 198 nM
- apparent Kd [4]: 97.1 nM

Sequence: GGAUGAGAAACUCAUCCAAUACGAACAUGAGGAUCACCCAUGUAGGAUAUGCUACUCAAAGAGUAGCAGAAGGACAUGUGUCUU
- apparent Kd [1]: 27.4 nM
- apparent Kd [2]: 159 nM

Sequence: UUUUAACAUGAGGAUCACCCAUGUGAGGAUAUCGAAAUUUAUAUUUAUAUUAAUUAUUCGAGAAGGCACAUUUU
- apparent Kd [1]: 163 nM
- apparent Kd [2]: 133 nM

Sequence: GGACAUCCCACAGGAUAUGCUGGACUUUGUCCAGCAGAAGGGUGAAAUACAUGAGGAUCACCCAUGUGGAUGUCCAUAUUUAAU
- apparent Kd [3]: 747 nM
- apparent Kd [4]: 253 nM

Sequence: UUAGGCUUCUAGAAGGCGGUCCAGCUAGAGGACCGAGGAUAUAGGCACCUAACAUGAGGAUCACCCAUGUUAGUGAUUCCUCAA
- apparent Kd [1]: 132 nM
- apparent Kd [2]: 166 nM

Sequence: UCGAAAAUACAAGGAUAUCAAUUGUAGCUAAAUUCAACAUGAGGAUCACCCAUGUAACUAUGGAGUGAGAAGGUGUAGUAAUUU
- apparent Kd [3]: 113 nM
- apparent Kd [4]: 450 nM

Source: the EternaBench riboswitch data
